# p-CIP stab down – p/CIP-EGFP fusion destabilizers, primary screen, fluorescence, F442A cells; Q05BA5; 16 h; decrease of EGFP signal, % at 10 µM; 290,000 compounds, 0.01% hits;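 active = EGFP signal decrease of at least 30% at 10 µM or well 3 SD below plate mean, unless failing retest; inactive = the rest, including hits failing retest or dose response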
# PHOSPHO1 inh – PubChem AID 1565. inhibition, % at 13.3 µM. 290,000 compounds, 1.1% hits. recombinant PHOSPHO1, absorbance phosphatase assay. Phosphoethanolamine/phosphocholine phosphatase (Homo sapiens), Q8TCT1; in the data active = inhibition above about 60%
# Tb MetRS inh – T. brucei MetRS inhibitors, primary screen, biochemical, luminescence. methionyl-tRNA synthetase (Trypanosoma brucei brucei). purified T. brucei MetRS, ATP depletion, Kinase-Glo luminescence. inhibition, % at 11.9 µM. 360,000 compounds, 0.4% hits. AID 624268, 2012;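 active = inhibition above a per-plate cutoff of the control wells' mean inhibition plus 3 SD, cut at about 5.5% in these data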
#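 Material: T. brucei methionyl-tRNA synthetase, purified; reagent: substrates ATP, L-methionine and bulk Escherichia coli tRNA; dosing: 11.9 µM single point; timing: 15 min plus 2 h at 25 °C; detection: luminescence of leftover ATP; evaluation: % inhibition; control set: DMSO-only wells as low control; replicates: singlicate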
# APOBEC3A inh – APOBEC3A ssDNA deaminase inhibitors, primary screen, selectivity assay for APOBEC3G inhibitor project, biochemical, FAM/TAMRA oligo cleavage fluorescence; AID 493011, 2011; 330,000 compounds, 0.41% hits; recombinant A3A, FAM/TAMRA ssDNA deamination fluorescence; inhibition, % at 20 µM;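 active = at least 40% inhibition at 20 µM here, with at most 30% in a related deaminase screen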
# Target sequence (P31941 whole entry, looked up): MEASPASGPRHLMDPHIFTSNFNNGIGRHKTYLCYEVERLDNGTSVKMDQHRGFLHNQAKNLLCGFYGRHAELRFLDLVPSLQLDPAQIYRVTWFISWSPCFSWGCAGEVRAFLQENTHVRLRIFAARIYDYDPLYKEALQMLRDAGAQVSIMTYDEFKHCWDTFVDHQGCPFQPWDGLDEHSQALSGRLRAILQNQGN
# A3G deaminase – APOBEC3G DNA deaminase inhibitors, primary screen, biochemical, fluorescence, single-stranded DNA substrate, uHTS | DNA dC->dU-editing enzyme APOBEC-3G (Homo sapiens), Q9HC16 | recombinant A3G, ssDNA deamination FAM/TAMRA fluorescence | 330,000 compounds, 0.28% hits | inhibition, % at 20 µM;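 active = inhibition of at least 40% at 20 µM, with no more than 30% in the related APOBEC3A deaminase screen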
# Target sequence (Q9HC16 whole entry, looked up): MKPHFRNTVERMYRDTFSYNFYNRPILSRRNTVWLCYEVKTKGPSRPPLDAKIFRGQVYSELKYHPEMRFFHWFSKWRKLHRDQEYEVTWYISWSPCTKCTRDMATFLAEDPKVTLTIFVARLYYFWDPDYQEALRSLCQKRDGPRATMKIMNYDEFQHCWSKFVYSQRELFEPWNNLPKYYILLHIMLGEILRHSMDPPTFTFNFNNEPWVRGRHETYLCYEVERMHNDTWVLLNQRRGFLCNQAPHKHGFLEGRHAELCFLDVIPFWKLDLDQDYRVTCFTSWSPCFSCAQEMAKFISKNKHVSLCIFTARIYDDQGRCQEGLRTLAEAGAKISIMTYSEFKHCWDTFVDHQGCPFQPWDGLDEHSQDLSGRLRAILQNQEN
# A number is an active result; – = inactive; · = no result shown. Only some compounds are listed: those with a hit (about 1.8% of all), similar ones and a draw of the others.
SMILES,p-CIP stab down,PHOSPHO1 inh,Tb MetRS inh,APOBEC3A inh,A3G deaminase
Cc1cccc(N2CCN(C(=O)n3ccnc3)CC2)c1C,–,–,–,–,–
CCCCn1c(N)c(N(CCOC)C(=O)c2cnccn2)c(=O)[nH]c1=O,·,·,–,–,–
Cc1cc(C(=O)NCCCN2CCN(C3CCCCC3)CC2)n(-c2ccccc2)n1,–,–,–,43,–
COc1ccc2cc(C(c3nnnn3CCc3ccccc3)N3CCCC(C)C3)c(=O)[nH]c2c1 (stereo not given),–,82,–,–,–
CCc1nnc(NC(=O)CSc2nnc(COc3cccc(C)c3)o2)s1,–,88,–,–,–
CCOc1ccc(N2CC(C(=O)Nc3cccc(S(=O)(=O)N4CCCCC4)c3)CC2=O)cc1 (stereo not given),–,–,–,–,–
COC(=O)CN(c1ccc(OC)cc1OC)S(=O)(=O)c1ccccc1[N+](=O)[O-],–,–,–,–,–
c1coc(-c2nn3c(-c4ccco4)nnc3s2)c1,–,83.5,–,–,–
O=C(CC1C(=O)NCCN1Cc1ccc(F)cc1)NC1CCCCCCC1 (stereo not given),–,65,–,–,–
COCCn1c(=S)[nH]c2ccc(N(C)C)cc2c1=O,–,98,–,–,–
O=C(CCNC(=O)C1CCN(S(=O)(=O)c2ccc(F)cc2)CC1)NCCc1ccc(Cl)cc1,–,64,–,–,–
CCc1nnc(SCC(=O)Nc2ccc(N3CCOCC3)cc2)o1,–,–,–,–,–
Nc1ccc(Nc2nc(-c3ccncc3)cs2)cc1,–,81,–,–,–
COc1ccc(N2CSC3=C(C#N)C(c4cc(OC)ccc4OC)CC(=O)N3C2)c(OC)c1 (stereo not given),–,94,–,–,–
CNc1ccccc1,·,·,–,–,–
CCOC(=O)C(C)Oc1nc(Oc2ccccc2)nc(N(C)C)n1 (stereo not given),–,–,–,–,–
Cc1ccc(C(=O)c2sc3nsc(C)c3c2N)cc1,–,98,–,–,–
O=C(CCCc1nc2ccccc2s1)Nc1nccs1,–,92,–,–,–
CN=C1SC(CC(=O)Nc2ccc(F)cc2F)C(=O)N1/N=C/c1ccc(OC(F)F)c(OC)c1 (stereo not given),–,–,–,–,–
COc1cc(C(=O)COC(=O)c2ccncc2)cc(OC)c1OC,·,·,–,–,–
Cc1ccc(-c2nnc(-c3cc(C)on3)o2)cc1,–,61,–,–,–
C=CCNC(=S)NNC(=O)c1ccc(OCC)cc1,–,–,–,–,–
Cc1cc(C)n(-c2ccc(C(=O)N3CCN(S(=O)(=O)c4ccc(Cl)cc4)CC3)cc2)n1,·,·,–,–,–
Cc1ccc(CN2CCNC(=O)C2CC(=O)NC2CCCCCC2)cc1 (stereo not given),–,–,–,–,–
O=C(c1ccc2snnc2c1)N1CCSCC1,–,99,–,–,–
SMILES,p-CIP stab down,PHOSPHO1 inh,Tb MetRS inh,APOBEC3A inh,A3G deaminase
CC(C)C(=O)Nc1ccc(S(=O)(=O)N2CCC(c3nc4ccccc4[nH]3)CC2)cc1,·,·,–,–,–
Cc1sc2nc(N)sc2c1C,–,90,–,–,–
O=c1[nH]c(Nc2ccc(F)cc2)cc2ccccc12,–,–,17,–,–
CC1CCN(CCCOc2ccc(Cl)cc2Br)CC1,–,–,–,–,–
CN(CC1CCCO1)S(=O)(=O)c1ccc(C(=O)Nc2nnc(-c3ccccc3)o2)cc1 (stereo not given),–,–,–,–,–
O=C(NCCO)Nc1ccc(Cl)cc1,–,69,–,–,–
O=C(COC(=O)c1cc([N+](=O)[O-])ccc1NCCO)c1ccccc1,–,–,–,–,–
COCCN1C(=O)N[C@@H](c2ccccc2)[C@@H](C(=O)OC)[C@H]1C,·,·,–,–,–
O=C(Nc1ccccc1)c1cccc(N2C(=O)CCC2=O)c1,–,–,–,–,–
Cc1ccc(CNCc2ccc3c(c2)OCO3)cc1,–,–,–,–,–
CN(C)c1ccc(NC(=O)Nc2cccc(Cl)c2)cc1,–,93,–,–,–
Cc1cccc(NC(=S)NNC(=O)c2ccccc2OC(F)F)c1,–,72,–,–,–
Cc1ccc2c(c1)N(CCCC(=O)NCc1ccc3c(c1)OCO3)C(=O)CO2,–,–,–,–,–
O=C1N/C(=C\c2ccc(O)cc2)C(=O)c2ccccc21,–,–,7.8,–,–
Cc1ccc(NC(=O)CCNS(=O)(=O)c2ccc3c(c2)CCC(=O)N3)cc1F,–,70,–,–,–
CCn1c(-c2ccco2)n[nH]c1=S,–,–,–,–,–
NS(=O)(=O)c1cccc(NC(=O)CSc2nnc(NC3CC3)s2)c1,·,·,–,·,·
CCOc1cc(N2CCOCC2)c(OCC)cc1NC(=O)c1c(-c2ccccc2)noc1C,·,·,–,–,–
O=C(Cc1cccs1)NNC(=S)NCc1ccc(Cl)cc1,–,100,–,–,–
C=CC(=O)Nc1cccc(Oc2ccnc3[nH]ccc23)c1,·,·,–,·,·
CC12CCC(=O)C=C1CCC1C2CCC2(C)C1CC[C@]2(O)C(=O)CO (stereo not given in full),–,68,–,–,–
CC(C)n1c(=S)[nH]c2ccccc21,–,84,–,–,–
Cc1cccc(NC(=O)NCC2CC2)c1,–,–,–,·,·
CCOC(=O)N1CCN(C(=O)CCCCCn2c(=S)[nH]c3cc4c(cc3c2=O)OCO4)CC1,–,–,–,–,–
Cc1snc2sc(C(=O)c3ccc(Br)cc3)c(N)c12,–,86,–,–,–
O=C(CNCCc1ccc(Cl)cc1Cl)NCc1ccco1,–,63,–,–,–
CC(=O)N1CCN(C2=NC(=O)/C(=C\c3cccs3)S2)CC1,–,–,–,–,–
COCCn1c(C)cc(C(=O)CSc2nncn2-c2ccccc2)c1C,–,95,–,–,–
Cc1cc(C)n(-c2nnc(C)n2/N=C/c2ccccc2OCc2ccccc2Cl)n1,–,–,–,–,–
COc1ccc(C(C)(C)NC(=O)C2CCC(=O)N(C3CC3)C2)cc1OC (stereo not given),–,–,–,–,–

# High-throughput results from PubChem.
